Assay [1] has as its target T1, Muscarinic acetylcholine receptor M1 (Rattus norvegicus, UniProt P08482).
T1 sequence (P08482 whole entry): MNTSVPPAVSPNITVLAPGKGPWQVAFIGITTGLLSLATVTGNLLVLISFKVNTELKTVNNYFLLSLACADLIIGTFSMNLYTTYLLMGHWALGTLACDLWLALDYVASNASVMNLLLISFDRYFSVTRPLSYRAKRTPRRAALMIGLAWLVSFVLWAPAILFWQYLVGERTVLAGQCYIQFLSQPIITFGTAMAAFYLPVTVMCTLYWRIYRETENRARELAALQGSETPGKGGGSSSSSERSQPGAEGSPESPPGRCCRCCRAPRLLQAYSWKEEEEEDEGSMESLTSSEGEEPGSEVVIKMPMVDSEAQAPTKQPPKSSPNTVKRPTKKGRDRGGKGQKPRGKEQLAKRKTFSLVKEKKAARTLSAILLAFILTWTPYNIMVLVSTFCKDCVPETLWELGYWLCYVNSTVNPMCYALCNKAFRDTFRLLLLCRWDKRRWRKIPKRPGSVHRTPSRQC
Briefly: In vitro binding affinity against rat hippocampus M1 receptor using [3H]oxotremorine-M (Oxo-M) as radioligand. It is filed as tissue-based. In a few lines: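 Male Sprague-Dawley rat hippocampal P2 membranes (10 mg tissue wet weight, about 0.1 mg protein) with 3 nM [3H]oxotremorine-M in 20 mM Tris-Cl pH 7.4, 1 mL, 15 min at 25 °C.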

The target in assay [2] is T1, Muscarinic acetylcholine receptor M1. The assay can be described thus: In vitro binding affinity against rat hippocampus M1 receptor using [3H]pirenzepine (Pz) as radioligand. It is filed as tissue-based. Summed up:
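Male Sprague-Dawley rat hippocampal P2 membranes (10 mg tissue wet weight, about 0.1 mg protein) with 1 nM [3H]pirenzepine in 20 mM Tris-Cl pH 7.4 containing 1 mM MnCl2, 1 mL, 60 min at 25 °C.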

For assay [3], the species on record is Oryctolagus cuniculus. The assay can be described thus: (§1) Efficacy at M1 receptor measured by the ability to inhibit the electrically stimulated twitch of the rabbit vas deferens. It is filed as functional. Summed up: (§2)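 Cumulative concentration-effect curves with additions at 20-min intervals in two tissues; read-out twitch height decrease; if inhibition ≥50%, curves repeated in at least six tissues.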

The species entered for assay [4] is Oryctolagus cuniculus. Described as §1. It counts as functional, organism-based. Summed up:
as §2

Assay [5] deals with T1, Muscarinic acetylcholine receptor M1. Briefly: Displacement of [3H]pirenzepine (Pz) from rat hippocampus muscarinic acetylcholine receptor M1. It is filed as tissue-based.
Assay [6] has the same target. Briefly: Displacement of [3H]oxotremorine-M (Oxo-M) from rat hippocampus muscarinic acetylcholine receptor M1. It counts as tissue-based.

Some results are limits rather than exact numbers.

On to `CCCCCOc1nccnc1C1=CCCN(C)C1`, for which the IC50 in assay [1] was determined as 19 nM; in assay [2], 16 nM. Besides, in the assay listed under Oryctolagus cuniculus [3], the Max came to 29%.
The corresponding values for `CCCCOc1nccnc1C1=CCCN(C)C1` are 17 nM, 17 nM and 0%.
In the same order, the values of `COc1nccnc1C1=CCCN(C)C1` are 850 nM, 840 nM and 0%.
The corresponding values for `CCCCCSc1nccnc1C1=CCCN(C)C1` are 13 nM, 10 nM and 18%.
Take `CCCOc1nccnc1C1=CCCN(C)C1`: the values for the IC50 in assay [1] and in assay [2] were 58 nM and 65 nM, respectively. The compound also came in with a Max in the assay filed under Oryctolagus cuniculus [3] of 4%.
In the same order, the values of `CCOc1nccnc1C1=CCCN(C)C1` are 200 nM, 175 nM and 14%.
As to `CCCCCCSc1nccnc1C1=CCCN(C)C1`, the half-inhibitory concentration (IC50) in assay [1] was 44 nM; in assay [2] it was 28 nM; in the assay listed under Oryctolagus cuniculus [4] it was 224 nM. For the same compound, the Max in the assay filed under Oryctolagus cuniculus [3] is given as 62%.
In turn, `CCCCCCNc1nsnc1C1=CCCN(C)C1` registered a Max in the assay filed under Oryctolagus cuniculus [3] of 65%.
The same measure, in the same setting: then `CCCCCCOc1nonc1C1=CCCN(C)C1`, with 47%.
The same measure, in the same setting: then `CCCOc1nsnc1C1=CCCN(C)C1`, with 25%.
Regarding `CCCCCCOc1nccnc1C1=CCCN(C)C1`, the IC50 was found to be 20 nM in assay [1], 17 nM in assay [2] and 266 nM in the assay filed under Oryctolagus cuniculus [4]. The compound further had a Max in the assay filed under Oryctolagus cuniculus [3] of 93%.
For the compound `CN1CCC=C(c2nccnc2Cl)C1`, the IC50 was above 1000 nM in assay [5] and 276 nM in assay [6].

For the origin of these results see ChEMBL document CHEMBL1126311, “Novel functional M1 selective muscarinic agonists. 2. Synthesis and structure-activity relationships of 3-pyrazinyl-1,2,5,6-tetrahydro-1-methylpyridines. Construction of a molecular model for the M1 pharmacophore” (J Med Chem, 1992).
